# SR-BI DiI-HDL act: activators of SR-BI mediated HDL lipid uptake; CHO ldlA[mSR-BI] cells, DiI-HDL uptake fluorescence, 3 h; 100 = double the neutral-control signal; activation, % at 12.5 µM; 0.096% of 320,000 active; AID 504775;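 active = mean replicate activation of at least 60% and every replicate at or above 60%; inconclusive = mean or all-replicate condition met, but not both; inactive = mean below 60% and not all replicates reaching 60%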
#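 System: LDL receptor-deficient CHO ldlA cells overexpressing murine SR-BI | Timing: 3 h uptake period with compound, 37 °C | Medium: HEPES-buffered (25 mM, pH 7.4) F12 plus 0.5% BSA | Dosing: Single-point compound dose | Signal: Bottom-read fluorescence, 550/595 nm | Read-out: Retained DiI signal reflecting DiI-HDL uptake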
# Neddyl block: cullin neddylation inhibition; TR-FRET cullin neddylation, biochemical; inhibition, % at 25 µM; P61081+Q13564; 0.58% of 360,000 active; in the data active = inhibition above about 36%
# UBC13 polyUb: human UBC13 polyubiquitination inhibition. P61088. inhibition, % at 20 µM. 0.47% of 330,000 active. AID 485273. UBC13 polyubiquitin chain formation, TR-FRET; in the data active = inhibition above about 45%, passing the limit was not always enough; inconclusive = no clear call, values can overlap the other calls
# Target sequence (P61088 whole entry, looked up): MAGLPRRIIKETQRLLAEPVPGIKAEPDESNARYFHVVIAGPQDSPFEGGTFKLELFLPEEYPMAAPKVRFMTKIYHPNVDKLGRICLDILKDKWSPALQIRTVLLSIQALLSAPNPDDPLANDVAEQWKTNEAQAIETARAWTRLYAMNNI
# SR-BI DiI inh: blocks mouse SR-BI lipid uptake from DiI-HDL. Q61009. ldlA[mSR-BI] CHO cells, DiI-HDL uptake fluorescence, 3 h. inhibition, % at 12.5 µM. 0.96% of 320,000 active;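 active = mean replicate inhibition of at least 70% and a set share of replicates each scoring 70 or more; inconclusive = meets just one of the two criteria; inactive = fails both criteria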
# Target sequence (Q61009 whole entry, looked up): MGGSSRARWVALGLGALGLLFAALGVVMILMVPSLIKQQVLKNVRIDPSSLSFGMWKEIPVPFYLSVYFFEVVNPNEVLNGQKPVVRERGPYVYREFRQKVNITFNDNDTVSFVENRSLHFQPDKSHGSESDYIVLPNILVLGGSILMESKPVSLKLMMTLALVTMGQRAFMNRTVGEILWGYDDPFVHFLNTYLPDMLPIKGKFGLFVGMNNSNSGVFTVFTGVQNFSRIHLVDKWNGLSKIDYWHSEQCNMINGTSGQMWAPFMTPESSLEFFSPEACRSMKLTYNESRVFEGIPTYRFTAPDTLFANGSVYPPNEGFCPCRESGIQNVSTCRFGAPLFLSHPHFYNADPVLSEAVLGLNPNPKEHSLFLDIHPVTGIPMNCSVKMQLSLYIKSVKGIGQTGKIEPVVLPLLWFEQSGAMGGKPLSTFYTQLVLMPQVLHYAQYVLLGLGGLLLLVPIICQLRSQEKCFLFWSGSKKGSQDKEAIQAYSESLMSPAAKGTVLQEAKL
# Neddyl inh conf: cullin neddylation inhibition, confirmation; shares compounds with Neddyl block; 13% of 1,800 active; TR-FRET cullin neddylation biochemical assay; calls only at 25 µM; AID 652217; in the data active = inhibition above about 40%;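 note: neddylation substrate is the cullin 1 ring ligase complex with SKP2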
# Numbers stand for hits; n = inactive; u = inconclusive; x = no result given; + = active, no number; ! = not confirmed by another sample. An excerpt weighted towards active compounds, which were near 1.9% of everything screened.
SMILES,SR-BI DiI-HDL act,Neddyl block,UBC13 polyUb,SR-BI DiI inh,Neddyl inh conf
N#Cc1cc(O)c(-n2nnc3ccccc32)cc1C#N,n,39,n,n,n
O=C1c2cccc3c([N+](=O)[O-])ccc(c23)C(=O)N1c1nccs1,n,54.6,n,n,x
Cc1cc(C)c2c(NC(=O)CCl)nn(C)c2n1,n,40.3,n,n,n
COc1ccccc1C(=O)NC(C)c1ccccc1 (stereo not given),n,n,n,n,x
CC1Cc2ccccc2N1C(=O)c1cc2c(=O)n3ccccc3nc2n1C (stereo not given),n,48,n,n,+
COc1ccc(CCNC(=O)CN(c2cc(C)cc(C)c2)S(=O)(=O)c2c(C)noc2C)cc1OC,n,n,n,n,x
COc1ccc(C(CCN2CCOCC2)c2c(OC)cc(OC)c3c(-c4ccccc4)cc(=O)oc23)cc1 (stereo not given),n,44.8,x,n,n
O=C(O)c1ccc2nc(-c3ccccc3)c(-c3ccccc3)nc2c1,n,n,n,n,x
O=c1cc(-c2ccccc2)[nH]c2nc3ccccc3n12,n,x,n,n,x
CN(Cc1ccccn1)C(=O)c1cc(COc2ccc(F)c(F)c2)on1,x,n,x,x,x
NC(=O)CSc1nnc2ccc(-c3ccc(Cl)cc3)nn12,x,42.1,n,x,n
COc1ccc(C(C)C)cc1-c1cccc2nncn12,x,45,x,x,n
CCOC(=O)/C=c1\s/c(=C\c2ccc3c(c2)OCCO3)c(=O)n1CC(=O)NCC1CCCO1 (stereo not given),n,43,n,n,n
Cc1ccc(S(=O)(=O)[N-]c2nc3ccccc3nc2-n2cc[n+](CCC(C)C)c2)cc1,n,44.2,n,n,n
COCCCNC(=S)N(CCCO)Cc1cc2cc3c(cc2[nH]c1=O)OCCO3,n,n,n,n,x
CCN(CC)CCN(CC(=O)Nc1c(C)cc(C)cc1C)C(=O)c1ccccc1,n,n,n,n,x
CC(C)CC[n+]1ccn(-c2nc3ccccc3nc2[N-]S(=O)(=O)c2ccc(Cl)cc2)c1,n,38.6,n,n,n
CCOc1ccc2[nH]c(=O)c(CN(Cc3cccs3)C(CC)c3nnnn3C(C)(C)CC)cc2c1 (stereo not given),n,45.2,x,n,n
Cc1cc(C)c2cc(C(=O)Nc3ccc(C)c(F)c3)[nH]c2c1,n,n,x,n,x
CS(=O)(=O)c1cccc(S(=O)(=O)N2CCCCCC2)c1,n,n,n,n,x
O=C1CCCc2nc(N3CCN(C(=O)c4ccco4)CC3)ncc21,n,n,n,n,x
CCC(=O)N/C(N)=N/c1nc(C)c2cc(OC)ccc2n1,n,46,n,n,+
C[C@@H]1CN([C@@H](C)CO)C(=O)c2cc(N(C)C)ccc2O[C@@H]1CN(C)S(C)(=O)=O,n,n,n,n,x
CCOc1ccc2oc(C(=O)NNC(=O)c3csc(N4CCOCC4)n3)c(C)c2c1,n,41,n,n,n
O=C(N/N=C/c1cc(Cl)cc([N+](=O)[O-])c1O)c1cccc(S(=O)(=O)N2CCOCC2)c1,n,n,n,125.4,x
SMILES,SR-BI DiI-HDL act,Neddyl block,UBC13 polyUb,SR-BI DiI inh,Neddyl inh conf
Nc1c2c(=O)oc(-c3ccccc3)cc2nn1-c1ccccc1,n,50,n,n,+
Nc1cccc(-c2ccc(CO)o2)c1,n,42.2,n,n,n
COc1ccc(C2CC(c3ccccc3)=NN2C(=O)COC(=O)CNC(=O)c2ccccc2)cc1 (stereo not given),n,n,n,n,x
N#Cc1ccc(NC(=O)c2cc(=O)c3ccccc3o2)cc1,n,41,n,n,n
Cc1nc(C(=O)NC2CC2)sc1C1(C)CC(c2ccccc2)=NO1 (stereo not given),n,n,n,n,x
CCOC(=O)CC1(CC)Oc2ccccc2N1S(=O)(=O)c1ccc(C)cc1 (stereo not given),x,n,x,x,x
NNC(=O)c1ccc(CSc2cccc3cccnc23)cc1,n,43,n,n,+
Cc1cc2n(n1)C(c1ccc(O)cc1)Nc1ccccc1-2 (stereo not given),n,42,n,n,n
O=C(O)c1cccc(Nc2c3ccccc3nc3ccccc23)c1,n,41.0,n,n,n
CCN1CCN(C(=O)c2ccc3nc(-c4ccccc4)c(-c4ccccc4)nc3c2)CC1,x,60,n,n,+
O=C(O)c1ccc(NC(=O)c2ccc3c(c2)C(=O)N(CC2CCCO2)C3=O)cc1 (stereo not given),x,n,n,x,x
C/C(=N\NC(=O)c1ccccc1F)c1cccc(NC(=O)c2ccccc2)c1,n,n,n,n,x
Cc1nc(C(=O)NCCCO)cc2c1[nH]c1ccccc12,n,43.6,n,n,n
NC(=O)CSc1nnc2ccc(-c3ccc(F)cc3)nn12,x,38.8,n,x,n
OCCCNC(=S)Nc1ccc2nccnc2c1,n,48.6,n,n,n
CCCCCCN1C[C@H](n2cc(C3CC3)nn2)[C@@H](O)C[C@@H]1c1ccccc1,x,n,x,x,x
CC(=O)Nc1cc(-c2ccsc2)cn2c(-c3ccc(F)cc3)cnc12,x,42.4,x,x,n
Cc1cc(C(=O)Nc2c(C)n(C)n(-c3ccccc3)c2=O)c2ccccc2n1,n,n,n,n,x
O=c1c2c3nc4ccccc4nc3n(/N=C/c3ccco3)c2ncn1CCC1=CCCCC1,67.3,n,n,n,x
Cc1[nH]c2ccccc2c1/C=N/NC(=O)c1cccc(S(=O)(=O)Nc2ccccc2Cl)c1,n,44.5,n,n,n
O=C(CNC(=O)c1ccccc1Br)N/N=C/c1ccccc1O,n,39.9,n,n,n
CC(C)(C)N(Cc1ccccc1)C(=O)COC(=O)CN1C(=O)C2CC=CCC2C1=O (stereo not given),n,n,n,n,x
Cc1nn(CC(=O)N(CC(C)C)C2CCS(=O)(=O)C2)c(C)c1[N+](=O)[O-] (stereo not given),n,n,n,n,x
Cc1cccc(NC(=S)N/N=C2\CC(C)(C)Oc3ccc(O)cc32)c1,n,n,n,n,x
Cc1ccccc1C1CC(=O)Oc2cc(O)ccc21 (stereo not given),n,n,x,n,x
SMILES,SR-BI DiI-HDL act,Neddyl block,UBC13 polyUb,SR-BI DiI inh,Neddyl inh conf
CCc1cc2c(=O)c(-c3ccc4c(c3)OCCO4)coc2c(CN2CCCCC2C)c1O (stereo not given),n,x,n,n,x
COC(=O)[C@H](Cc1c[nH]c2ccccc12)NC(=O)Nc1ccccc1OC,n,n,n,n,x
COCOCCn1cc(CN2CCS(=O)(=O)N(Cc3ccc(-c4ccc(OC)c(OC)c4)cc3)C(CC(C)C)C2=O)nn1 (stereo not given),x,n,x,x,x
Cc1ccc(-c2ccc3nnc(SCC(N)=O)n3n2)cc1,x,x,n,x,x
COc1nccc(Nc2ccccc2)c1C#N,n,n,n,n,x
COc1ccc(-c2cc(C(F)(F)F)nc(SCC(=O)N3CCOCC3)n2)cc1OC,n,43,n,n,n
COC(=O)/C(=C\c1ccc2c(c1)c1ccccc1n2C)NC(=O)c1ccccc1,n,42.3,n,n,n
O=C(NNC(=O)c1ccncc1)Nc1ccc(N=Nc2ccccc2)cc1,n,n,x,72.1,x
CC(=O)N1CCCC(C)(C(=O)N(C)Cc2cccc3ccccc23)C1 (stereo not given),x,n,x,x,x
COc1ccc(/C=N/NC(=O)c2sccc2C)c2ccccc12,n,38.6,n,n,n
O=S1(=O)c2cccc3cccc(c23)N1CCBr,n,41.9,n,n,n

# Compound activity as filed in PubChem.
